From publication PMC8317952 (ACS catalysis, 2020)
Several values for one entry are separate records, joined by “and”; a condition that tells them apart may be missing. Equal entries are not always repeated. Structures can show the parent of a compound that is named as a salt. Where two headings read alike, the source gives them in different places.

How the values were obtained:
P450BM-3 [1] = biological target: T1, P450BM-3 (Priestia megaterium, UniProt P14779); experiment: biochemical; format: binding
T1 sequence (P14779 1-1049): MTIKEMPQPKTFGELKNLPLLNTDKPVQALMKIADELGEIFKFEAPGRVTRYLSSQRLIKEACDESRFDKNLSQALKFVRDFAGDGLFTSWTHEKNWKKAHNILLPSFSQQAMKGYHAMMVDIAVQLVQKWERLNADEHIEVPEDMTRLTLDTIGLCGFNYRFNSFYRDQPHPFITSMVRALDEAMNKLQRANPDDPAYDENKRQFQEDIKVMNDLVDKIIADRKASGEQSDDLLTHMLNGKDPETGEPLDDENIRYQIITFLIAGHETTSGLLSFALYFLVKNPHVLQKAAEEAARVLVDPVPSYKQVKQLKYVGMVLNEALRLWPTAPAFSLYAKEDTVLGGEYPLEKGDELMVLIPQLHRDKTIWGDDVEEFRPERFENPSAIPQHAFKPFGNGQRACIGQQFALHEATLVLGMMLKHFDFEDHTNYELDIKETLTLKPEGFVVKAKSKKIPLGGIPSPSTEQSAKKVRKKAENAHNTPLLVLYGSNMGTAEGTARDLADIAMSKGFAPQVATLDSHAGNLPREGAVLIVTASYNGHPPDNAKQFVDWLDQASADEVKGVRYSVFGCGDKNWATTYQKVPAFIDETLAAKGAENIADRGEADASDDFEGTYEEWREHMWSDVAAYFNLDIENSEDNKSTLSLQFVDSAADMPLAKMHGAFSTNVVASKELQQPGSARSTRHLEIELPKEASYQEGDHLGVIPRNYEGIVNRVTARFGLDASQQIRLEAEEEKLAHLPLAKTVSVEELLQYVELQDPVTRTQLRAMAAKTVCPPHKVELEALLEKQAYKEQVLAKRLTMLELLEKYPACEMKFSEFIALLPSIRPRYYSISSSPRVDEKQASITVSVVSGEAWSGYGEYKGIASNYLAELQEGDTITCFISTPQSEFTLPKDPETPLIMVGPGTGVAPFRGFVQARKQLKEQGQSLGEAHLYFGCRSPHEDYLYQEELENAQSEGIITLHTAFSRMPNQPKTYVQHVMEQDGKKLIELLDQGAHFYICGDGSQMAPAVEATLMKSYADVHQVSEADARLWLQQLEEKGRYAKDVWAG

P450BM-3 [2] = biological target: T1, P450BM-3; format: binding, Bacillus megaterium; settings: read-out: Kd estimate (Kd = koff/kon); from fitted on- and off-rate constants
P450BM-3 [3] = biological target: T1, P450BM-3; experiment: Steady-state NADPH oxidation; format: biochemical, Bacillus megaterium; settings: for Km / kcat: rates of NADPH oxidation, hyperbolic fit, 23 °C
P450BM-3 [4] = biological target: T1, P450BM-3; settings: substrate-bound P450BM-3; cited from earlier work
ferrous P450BM-3 = settings: surrogate for O2; cited from earlier work
P450BM-3 [5] = biological target: T1, P450BM-3; format: biochemical, Bacillus megaterium; settings: for site of hydroxylation: Jones oxidation, Baeyer-Villiger, LC-MS/MS
P450BM-3 [6] = biological target: T1, P450BM-3; experiment: Burst experiment: stopped-flow NADPH oxidation with lauric acid; format: biochemical, Bacillus megaterium; settings: 2 μM P450BM-3, 500 μM lauric acid, 50 μM NADPH
Summary of the method: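 In the stopped-flow instrument, enzyme (4 μM) premixed with 1 mM lauric acid was mixed with 100 μM NADPH, both in 50 mM potassium MOPS pH 7.5. Runs were at 23 °C in rapid-scanning mode, recording spectra from 332–565 nm with kinetic traces taken at individual wavelengths.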

P450BM-3 [7] = biological target: T1, P450BM-3; settings: read-out: Kd values in the previous literature; buffer conditions appear to affect these; cited from earlier work
P450BM-3 [8] = biological target: T1, P450BM-3; settings: cited from earlier work
mutants of P450BM-3 = settings: cited from earlier work
P450BM-3 [9] = biological target: T1, P450BM-3; experiment: Pre-steady-state stopped-flow kinetics of substrate binding; parameters: species or system Bacillus megaterium; settings: for eigenvalue (λ) of spectral change, single exponential fit: ΔA390
P450 102A2 (CYP102A2) [10] = experiment: Literature: NADPH oxidation and binding with dodecyl sulfate by P450 102A2; format: biochemical, B. subtilis; settings: P450 102A2 at 37 °C vs P450BM-3 at 23 °C
P450 102A2 (CYP102A2) [11] = settings: cited from earlier work
[12] = read-out: Kd (spectral titration), 50 mM potassium MOPS pH 7.4, 23 °C
[13] = d0 vs d23 lauric acid, non-competitive, NADPH oxidation

Which results are given for CC(O)CCCCCCCCCC(=O)O (centres unmarked) [11-OH lauric acid]?
type of difference spectrum (P450BM-3 [1]): Type I; Kd (P450BM-3 [1]; [12]): 8 ± 2 µM; Kd (P450BM-3 [2]): 11 µM

With CCCCCCCCCCCCCCCC(=O)NCC(=O)O [N-palmitoylglycine] as the molecule, how does the Km (P450BM-3 [3]) read?
Its Km is 9 ± 2 µM.

What about the kcat (P450BM-3 [3]) of the same molecule?
The kcat was 9.92 ± 0.667 s⁻¹.

What about the “rate of change of temperature-dependent spin equilibria” value (P450BM-3 [4]) of the same molecule?
Its value is ~ 800 s^−1.

For [C-]#[O+] [CO], which “rate constant for CO binding” value (ferrous P450BM-3) is on record?
The value was 1.6e+06 M⁻¹ s⁻¹.

For CCCCCCCCCCCC(=O)O [lauric acid], which Kd (P450BM-3 [1]; [12]) is on record?
The Kd was 29 µM.

What about the “KIE, ^D(V/K)” value (P450BM-3 [3]; [13]) of the same molecule?
The value was 0.79 ± 0.07.

And the “KIE, ^DV” value (P450BM-3 [3]; [13])?
Its value is 1.19 ± 0.16.

And the “KIEs, measured with multiple concentrations of d0/d23 laurate” value (P450BM-3 [3]; depending on the assay method)?
The value was at most 1.2.

And the kcat (P450BM-3 [3])?
The kcat was 19.33 ± 2.5 s⁻¹.

What about the “KIE from rates of formation of hydroxylated laurate products” value (P450BM-3 [5]; LC-MS, 100 μM laurate, 180 second time point) of the same molecule?
Its value is 1.03.

And the kinetic burst (P450BM-3 [6])?
Its kinetic burst is “No burst was observed”.

And the “rate of NADPH oxidation, steady-state portion” value (P450BM-3 [6]; pH 7.5)?
The value was 608 ± 4 min⁻¹.

And the Kd (P450BM-3 [7])?
Its Kd is 27 to 390 µM.

And the “rate of reduction of iron from the ferric to the ferrous state” value (P450BM-3 [8])?
Its value is 53 to 306 s⁻¹.

Which results are given for CCCCCCCCCCCCCC(=O)O [myristate]?
Kd (P450BM-3 [1]): 12 µM; Kd (P450BM-3 [7]): 0.5 to 78 µM; rate of reduction of iron from the ferric to the ferrous state (P450BM-3 [8]): 53 to 306 s⁻¹

Which “rate of reduction of iron from the ferric to the ferrous state” value (P450BM-3 [8]) does the source give for CCCCCCCCCCCCCCCC(=O)O [palmitic acid, Palmitic acid] here?
The value was 53 to 306 s⁻¹.

Which results are given for CCCCCCCCCCCCCCOS(=O)(=O)O [tetradecyl sulfate]?
Kd (P450BM-3 [1]): 1.4 ± 0.1 µM; initial rate of disappearance of NADPH (A340) (P450BM-3 [3]; with tetradecyl sulfate as substrate): 1.75 pmol/s; site of hydroxylation (P450BM-3 [5]): primarily ω−1 hydroxylation; NADPH oxidation accounted for as disappearance of the substrate (P450BM-3 [5]; over the first 100 seconds): 97%

For CCOc1ccc2ccc(=O)oc2c1 [7-ethoxycoumarin], which “KIEs for O-deethylation” value (mutants of P450BM-3) is on record?
The value was 6–17.

For CCCCCCCCCCCCOS(=O)(=O)O [dodecyl sulfate], which Kd (P450BM-3 [1]; [12]) is on record?
Its Kd is 14 ± 2 µM.

What about the Km (P450BM-3 [3]) of the same molecule?
Its Km is 28 ± 1 µM.

What about the kcat (P450BM-3 [3]) of the same molecule?
The kcat was 16.3 ± 0.333 s⁻¹.

And the “eigenvalue (λ) of spectral change, single exponential fit” value (P450BM-3 [9]; 2 μM dodecyl sulfate (final))?
The value was 127 s⁻¹ and 127 ± 4 s⁻¹.

What about the “eigenvalue (λ) of spectral change, single exponential fit” value (P450BM-3 [9]; 200 μM dodecyl sulfate (final)) of the same molecule?
The value was 51 ± 4 s⁻¹.

What about the “rate constant for substrate binding (kon), rough value” (P450BM-3 [9]; from binding rate and substrate concentration) of the same molecule?
The value was 6e+07 M⁻¹ s⁻¹.

What about the “t1/2 of binding spectral changes” value (P450BM-3 [9]; stopped-flow) of the same molecule?
The value was 0.006 to 0.025 s.

And the site of hydroxylation (P450BM-3 [5])?
The site of hydroxylation was “primarily ω−1 hydroxylation”.

And the “fold lower specificity constant of P450 102A2 than P450BM-3” value (P450 102A2 (CYP102A2) [10])?
Its value is ~ 500 fold.

What about the “apparent specificity constant kcat/S0.5” value (P450 102A2 (CYP102A2) [11]; 37 °C) of the same molecule?
Its value is 1600 M⁻¹ s⁻¹.

What about the Hill n value (P450 102A2 (CYP102A2) [11]; spectral binding and NADPH oxidation) of the same molecule?
The Hill n value was 5.7.

For d23-Lauric acid [d23 lauric acid], which kcat (P450BM-3 [3]) is on record?
Its kcat is 16.2 ± 0.5 s⁻¹.
